Data taken from ChEMBL document CHEMBL2375271, “Antiproliferative Homoisoflavonoids and Bufatrienolides from Urginea depressa” (J Nat Prod, 2013).
pIC50: −log10 of the molar value.

Experiments:
[1] = Cytotoxicity against human H522-T1 cells assessed as growth inhibition after 96 hrs by CellTiter-Glo luminescence assay; assay type: functional, cell-based; details: H522-T1, 96 h
Method in brief: (§1)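 Antiproliferative activity was determined against the A2058 melanoma and H522-T1 lung cancer cell lines.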

[2] = system: A2058; test: Cytotoxicity against human A2058 cells assessed as growth inhibition after 96 hrs by CellTiter-Glo luminescence assay; assay type: functional, cell-based; details: A2058, 96 h; method in brief: as §1
[3] = system: A2780; test: Cytotoxicity against human A2780 cells assessed as growth inhibition; assay type: functional, cell-based
Method in brief: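 Drug-sensitive A2780 human ovarian cancer cell line; antiproliferative activity determined per a previously described protocol.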

[4] = system: A2780; test: Selectivity ratio of IC50 for human A2780 cells to IC50 for human H522-T1 cells; assay type: functional
[5] = system: A2058; test: Selectivity ratio of IC50 for human A2780 cells to IC50 for human A2058 cells; assay type: functional

Row | Compound | pIC50 [1] | pIC50 [2] | pIC50 [3] | Ratio IC50 [4] | Ratio IC50 [5]
1 | COc1ccc(C[C@H]2COc3cc(O)cc(O)c3C2=O)cc1 | < 5.00 | < 5.00 | 4.64 | – | –
2 | C[C@]12CC[C@H]3[C@@H](CCC4=C[C@@H](O[C@@H]5O[C@H](CO)[C@@H](O)[C@H](O)[C@H]5O)CC[C@@]43C=O)[C@@]1(O)CC[C@@H]2c1ccc(=O)oc1 | 7.47 | 7.32 | 7.62 | – | –
3 | CC(=O)O[C@@H]1C[C@]2(O)[C@@H]3CCC4=C[C@@H](O[C@@H]5O[C@H](CO)[C@@H](O)[C@H](O)[C@H]5O)CC[C@]4(C=O)[C@H]3CC[C@]2(C)[C@H]1c1ccc(=O)oc1 | 7.36 | 7.22 | 7.96 | – | –
4 | C[C@@H]1O[C@@H](O[C@H]2[C@@H](O)[C@H](O[C@@H]3C=C4CC[C@@H]5[C@H](CC[C@]6(C)[C@@H](c7ccc(=O)oc7)CC[C@]56O)[C@@]4(C)CC3)O[C@@H](C)[C@@H]2O[C@@H]2O[C@H](CO)[C@@H](O)[C@H](O)[C@H]2O)[C@H](O)[C@H](O)[C@H]1O | 6.96 | 6.74 | 6.95 | – | –
5 | C[C@@H]1O[C@@H](O[C@H]2[C@@H](O)[C@H](O[C@@H]3C=C4CC[C@@H]5[C@H](CC[C@]6(C)[C@@H](c7ccc(=O)oc7)CC[C@]56O)[C@@]4(C=O)CC3)O[C@@H](C)[C@@H]2O[C@@H]2O[C@H](CO)[C@@H](O)[C@H](O)[C@H]2O)[C@H](O)[C@H](O)[C@H]1O | 7.29 | 7.12 | 7.39 | – | –
6 | COc1ccc(C[C@@]2(O)COc3cc(OC)c(OC)c(OC)c3C2=O)cc1 | 7.15 | 7.17 | 6.49 | 5 | 5
7 | COc1cc2c(c(OC)c1OC)C(=O)[C@@](O)(Cc1ccc(O)cc1)CO2 | 5.17 | < 5.00 | 5.47 | – | –
8 | COc1ccc(C[C@H]2COc3cc(OC)c(OC)c(OC)c3C2=O)cc1 | 6.13 | 6.16 | 5.87 | – | –
9 | COc1cc2c(c(OC)c1OC)C(=O)[C@@](O)(Cc1ccc3c(c1)OCO3)CO2 [URGINEANIN D] | 6.37 | 6.42 | 6.46 | – | –
10 | COc1cc2c(c(OC)c1OC)C(=O)[C@@H](Cc1ccc3c(c1)OCO3)CO2 [URGINEANIN E] | < 5.00 | < 5.00 | 5.84 | – | –
11 | CC[C@]1(O)C[C@@H]2CN(CCc3c([nH]c4ccccc34)[C@@](C(=O)OC)(c3cc4c(cc3OC)N(C)[C@H]3[C@@](O)(C(=O)OC)[C@H](OC(C)=O)[C@]5(CC)C=CCN6CC[C@]43[C@@H]65)C2)C1 [VINBLASTINE] | 8.28 | 8.43 | – | – | –
